Test results reported in ChEMBL document CHEMBL3244024, “Synthesis and antiallergic activity of some mono- and disubstituted xanthone-2-carboxylic acids” (1978).

Each compound was assayed on Rattus norvegicus (assay: Antiallergic activity in iv dosed Sprague-Dawley rat assessed as inhibition of egg albumin-induced passive cutaneous anaphylaxis after 15 to 25 mins relative to disodium cromoglycate).

Question: For `CC(C)[S+]([O-])c1ccc2oc3ccc(C(=O)O)cc3c(=O)c2c1` (stereo not given), which RPCA relative potency is on record?
Answer: 4

Question: Which RPCA relative potency does the source give for `CS(=O)(=O)c1ccc2oc3ccc(C(=O)O)cc3c(=O)c2c1` here?
Answer: 7

Question: How did the RPCA relative potency turn out when `CCCCOc1cc([S+](C)[O-])cc2c(=O)c3cc(C(=O)O)ccc3oc12` (stereo not given) was run?
Answer: 260

Question: With `CC(=O)c1ccc2oc3ccc(C(=O)O)cc3c(=O)c2c1` as the compound, how does the RPCA relative potency read?
Answer: 6

Question: For `CCC(=O)c1ccc2oc3ccc(C(=O)O)cc3c(=O)c2c1`, which RPCA relative potency is on record?
Answer: 2

Question: `CC(C)C(=O)c1ccc2oc3ccc(C(=O)O)cc3c(=O)c2c1` was tested. Which RPCA relative potency did it give?
Answer: 3

Question: With `O=C(O)c1ccc2oc3ccc(C(=O)C4CC4)cc3c(=O)c2c1` as the compound, how does the RPCA relative potency read?
Answer: 3

Question: For `O=C(O)c1ccc2oc3ccc(C(=O)C4CCCC4)cc3c(=O)c2c1`, which RPCA relative potency is on record?
Answer: 2

Question: Which RPCA relative potency does the source give for `CSc1ccc2oc3ccc(C(=O)O)cc3c(=O)c2c1` here?
Answer: 5

Question: For `CC(C)Sc1ccc2oc3ccc(C(=O)O)cc3c(=O)c2c1`, which RPCA relative potency is on record?
Answer: 2

Question: For `COc1cc(OC)c2oc3ccc(C(=O)O)cc3c(=O)c2c1`, which RPCA relative potency is on record?
Answer: 6

Question: With `COc1cc2oc3ccc(C(=O)O)cc3c(=O)c2cc1OC` as the compound, how does the RPCA relative potency read?
Answer: 2

Question: How did the RPCA relative potency turn out when `COc1cc(OC)c2c(=O)c3cc(C(=O)O)ccc3oc2c1` was run?
Answer: 0.1

Question: `Cc1cc(C)c2oc3ccc(C(=O)O)cc3c(=O)c2c1` was tested. Which RPCA relative potency did it give?
Answer: 1

Question: For `Cc1cc2oc3ccc(C(=O)O)cc3c(=O)c2cc1C`, which RPCA relative potency is on record?
Answer: 0.2

Question: Which RPCA relative potency does the source give for `Cc1ccc2oc3ccc(C(=O)O)cc3c(=O)c2c1C` here?
Answer: 0.2

Question: Which RPCA relative potency does the source give for `CCOc1cc([S+](C)[O-])cc2c(=O)c3cc(C(=O)O)ccc3oc12` (stereo not given) here?
Answer: 80

Question: How did the RPCA relative potency turn out when `CCCOc1cc([S+](C)[O-])cc2c(=O)c3cc(C(=O)O)ccc3oc12` (stereo not given) was run?
Answer: 50

Question: For `CC(C)Oc1cc([S+](C)[O-])cc2c(=O)c3cc(C(=O)O)ccc3oc12` (stereo not given), which RPCA relative potency is on record?
Answer: 190

Question: For `CCCCCOc1cc([S+](C)[O-])cc2c(=O)c3cc(C(=O)O)ccc3oc12` (stereo not given), which RPCA relative potency is on record?
Answer: 90

Question: `CC(C)CCOc1cc([S+](C)[O-])cc2c(=O)c3cc(C(=O)O)ccc3oc12` (stereo not given) was tested. Which RPCA relative potency did it give?
Answer: 100

Question: For `C[S+]([O-])c1cc(OC2CCCC2)c2oc3ccc(C(=O)O)cc3c(=O)c2c1` (stereo not given), which RPCA relative potency is on record?
Answer: 100

Question: For `CCCCCCCCOc1cc([S+](C)[O-])cc2c(=O)c3cc(C(=O)O)ccc3oc12` (stereo not given), which RPCA relative potency is on record?
Answer: 35

Question: For `C[S+]([O-])c1ccc2oc3ccc(C(=O)O)cc3c(=O)c2c1` (stereo not given) [TIXANOX], which RPCA relative potency is on record?
Answer: 25

Each compound was assayed on Rattus norvegicus (assay: Antiallergic activity in iv dosed Sprague-Dawley rat assessed as inhibition of egg albumin-induced passive cutaneous anaphylaxis after 15 to 25 mins relative to disodium cromoglycate).
Type: functional
In short: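 Reaginic antiserum from rats immunized with 1.25 mg egg albumin sc plus H. pertussis vaccine ip, bled 11 days later. Recipient rats sensitized intradermally with two antiserum dilutions in 0.1 mL saline. Challenged 24 h later iv with 1.0 mL buffered saline (pH 7.2) holding 1.0 mg albumin, 0.5% Evans blue and test compound. Usually three doses (fivefold increments), ≥5 rats per group.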

Question: With `CCCCOc1cc([S+](C)[O-])cc2c(=O)c3cc(C(=O)O)ccc3oc12` (stereo not given) as the compound, how does the “fold change (FC)” value read?
Answer: 260
